Measured values taken from ChEMBL document CHEMBL4513216, “Probing the Open Global Health Chemical Diversity Library for Multistage-Active Starting Points for Next-Generation Antimalarials” (ACS Infect Dis, 2020).

Experiment: Toxicity liver stage against HepG2, at 10uM
Format: cell-based
Set-up: test concentration 10 uM, cell line HepG2-A16-CD81EGFP
Conditions: human, HepG2-A16-CD81EGFP cells; read-out: INHIBITION
Method in brief: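 Uninfected HepG2-A16-CD81EGFP cells, 3 × 10^3 per well, 1536-well, plated on prespotted compound at 10 μM final, parasite-free screening media added to match infected plates; puromycin 10 μM positive, DMSO 0.5% negative; run in parallel with 48 h PbLuc assay at 37 °C, 5% CO2; viability by CellTiter-Glo luminescence, normalized to controls.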

Structure (SMILES) | cytotoxicity at 10 µM [%]
COc1ccccc1CNC(=O)C(C)n1cc2c(n1)c(C)nn2C (stereo not given) | 1.61
CCn1c(N)nc2cc(C(=O)N3CCN(CC(F)(F)F)CC3)cnc21 | -2.03
CN(C)c1cc(CNC(=O)Nc2ccc(N3CCCC3)nc2)ccn1 | -0.338
COCCCC(=O)Nc1cc(Cl)c(Cl)cn1 | 87
Cn1nc(CNC(=O)C2CC2)cc1C1CC1 | 1.96
CN(Cc1cn2c(n1)CN(C(=O)c1cccnc1)CC2)Cc1ccco1 | -2.19
CN(CC(=O)Nc1cc(-c2cc(Cl)cc(Cl)c2)[nH]n1)S(C)(=O)=O | 6.72
Cc1csc(C(Cc2ccsc2)NC(=O)CN(C)Cc2cccnc2)n1 (stereo not given) | 0.471
Cc1cccc(CN2CCN(C(=O)N(C)C)[C@@H]3CS(=O)(=O)C[C@@H]32)n1 | 0.00559
CC(C)c1nc2c(n1C)CCN(Cc1nc(-c3cccnc3)no1)C2 | -1.43
CCc1nnc2n1CC(CNc1cnc3ccccc3n1)CC2 (stereo not given) | -37.4
Fc1ccc(CN2CCOC[C@H](Oc3cccnc3)C2)cc1 | 7.35
CC(NC(=O)NCCCO)c1ccc2c(c1)OCCO2 (stereo not given) | -2.92
CC(C)[C@H]1COC(=O)N1Cc1nnc(-c2ccccc2)o1 | 0.537
CC(C)C(NC(=O)C1CC1)c1cc(O)nc(-c2cccnc2)n1 (stereo not given) | 5.18
COCCC(=O)N1CCC(c2nnc(-c3ccsc3)o2)CC1 | 9.09
Cc1csc(NCC(=O)c2c[nH]c3ccccc23)n1 | 22.4
O=C(NC1CC1)N1CCOCC2(C1)CN(c1ccccc1)C(=O)CO2 (stereo not given) | -1.37
CN(Cc1cccnc1)C[C@@H]1OC[C@H]2CN(Cc3ccoc3)CC[C@H]21 | -137
O=C(C1CC=CC1)N1C[C@H]2CN(Cc3ccncc3)C(=O)[C@H]2C1 | -86.6
Cc1cc(N2CCC3(CCCN(CCO)C3=O)C2)nc2ccccc12 (stereo not given) | 3.69
CC(C)(C)NC(=O)C1CSCN1S(=O)(=O)c1ccc(F)cc1 (stereo not given) | 0.65
CC(=O)NCC(=O)N1C[C@@H]2CC[C@H](Oc3ccccc3Cl)[C@@H]2C1 | 9.16
CCN1CCC(CC(=O)N2CCN(c3ccccc3OC)CC2C)CC1 (stereo not given) | -4.9
Cc1nn(C)cc1-c1ccnc(N(C)Cc2cccs2)n1 | 19
Cc1cc(N2CCC(c3n[nH]c4nccnc34)CC2)ncn1 | -25.6
CCN1CCC(CNC(=O)Nc2cc(C)on2)C1 (stereo not given) | -7.33
Cc1ccc(N2CC[C@H]3C[C@H](C(=O)NCc4ccco4)O[C@H]3C2)nn1 | -3.03

Structure (SMILES) | cytotoxicity at 10 µM [%]
Cc1cncc(NCc2ccccc2N2CCOCC2)c1 | 6.02
Cc1cc2ccccc2n1CC(=O)N[C@@H](C)C(=O)O | 0.77
Cc1csc(NC(=O)CN(C)CC2CCCN2c2cccnn2)n1 (stereo not given) | -5.82
CCn1cc(NC(=O)NCC(c2cccs2)N(C)C)cn1 (stereo not given) | -2.66
CC(Cc1ccc(Cl)cc1)NC(=O)Nc1cnn(CC(N)=O)c1 (stereo not given) | -5.86
Cc1cn2c(n1)CCC(NC(=O)CCn1ccnn1)C2 (stereo not given) | -2.53
O=C(NCC1CCCN1Cc1ccccc1)NCC1(O)CCC1 (stereo not given) | -9.17
Cc1nn(C)cc1C(=O)N1CCCC(n2nnc3cc(F)ccc32)C1 (stereo not given) | -11
Cn1cnnc1CNC(=O)CCCOc1ccccc1Cl | 3.28
Cc1ncsc1CN1C[C@@H]2COC[C@]2(C(=O)NCC2CC2)C1 | 5.38
Cc1ccc(S(=O)(=O)c2ncccc2CN2CCCC2)cc1 | -49.4
O=C1NCCO[C@H]2CN(C(=O)c3cccs3)CC[C@@H]12 | -107
CCN(Cc1nc2c(cnn2C)c(=O)[nH]1)c1cccc(Cl)c1 | 1.18
CCOc1cc(C)nc(N2CCN(Cc3nccn3CC)CC2)n1 | -3.81
Cc1ccsc1C(=O)N1CC2CC1(C(=O)NCc1ccco1)C2 | -6.43
COCCn1c(=O)n(Cc2cccc(F)c2F)c2cc(C(=O)O)ccc21 | 9.15
CNC(=O)c1ccccc1-c1ccc(S(C)(=O)=O)cc1 | -2.07
O=C(CCOc1ccc(Cl)cc1)NCCCn1cccn1 | -12.1
CC(C)n1ccnc1CN1CCCN(C(=O)CN(C)C2CC2)CC1 | -3.96
O=C(C1CCCC1)N1C[C@@H]2CCNC[C@@H]21 | -0.155
COCC(=O)N1CCN(C(=O)Cc2cccs2)[C@H]2CS(=O)(=O)C[C@H]21 | 2.21
Cc1ccccc1CN1CCN(Cc2nccn2C)CC1 | -10.1
COCCN(Cc1cnn(C)c1)C(=O)C1CCCN(C2CCOCC2)C1 (stereo not given) | 4.76
COc1ccccc1C1(CNc2nnc(C)c(C)c2C#N)CCCC1 | 34.4
O=C(NCCOc1ccc2c(c1)OCO2)N1CCCC(CO)C1 (stereo not given) | -22.3
COc1cc2c(nn1)CCN(Cc1noc(-c3ccccc3)n1)C2 | -1.49
Cc1cccnc1CN1CCN(C(=O)c2cnn(C(C)C)c2)CC1 | 0.616
